Published values gathered from unrelated publications.
Protocols differ between the studies behind these lines. Values after ≈ are worked out from the molar mass of the structure shown.
Organism: Pseudomonas aeruginosa

The MIC of `O=C(Nc1cccc(-c2cc(C(=O)O)no2)c1)Nc1ccc(Cl)c(Cl)c1` is reported as greater than 64 µg/mL (microbial growth, broth dilution; ATCC27853).
`CCCCCCCCCCCC(=O)OC[C@H]1O[C@@H](n2cc(C)c(=O)[nH]c2=O)C[C@@H]1O` gave an MBC of 16 µg/mL (≈ 37.7 µM) (microbial killing, broth dilution).
The MIC50 of `ONCc1cc(F)cc(F)c1` is reported as 150 µg/mL (≈ 943 µM) (microbial growth; ATCC15692; 8 h).
`O=C(O)c1cn(C2CC2)c2cc(N3CCNCC3)c(F)cc2c1=O` gave an inhibition zone of 33.5 mm (microbial growth; K799/61; 1000 µg/mL).
`C[C@@H](O)[C@H]1C(=O)N2C(C(=O)O)=C(S[C@@H]3CN[C@H](C(=O)N(C)C)C3)[C@H](C)[C@H]12` gave an MIC90 of 0.25 µg/mL (≈ 0.652 µM) (microbial growth; PAO1).
The inhibition zone of `CC1(C)S[C@@H]2[C@H](NC(=O)[C@H](N)c3ccccc3)C(=O)N2[C@H]1C(=O)O` is reported as 32 mm (microbial growth, well diffusion; ATCC27853; 60000 µg/mL).
The MIC of `CSc1ccc(/C=C/c2cc(/C=C3\Sc4ccccc4N3CCCN3CCCC3)c3ccccc3[n+]2C)cc1.[I-]` is reported as 64 µg/mL (microbial growth, broth dilution; ATCCBAA2108; drug-resistant strain).
The MIC of `COC(=O)c1cc(-c2cccc(NC(=O)Nc3cccc(F)c3)c2)on1` is reported as greater than 64 µg/mL (microbial growth, broth dilution; ATCC27853).
The MIC of `COc1cccc(OC)c1C(=O)N[C@@H]1C(=O)N2[C@@H]1SC(C)(C)[C@@H]2C(=O)O` is reported as greater than 64 µg/mL (microbial growth, broth dilution; ATCCBAA2108; drug-resistant strain).
With `CCCCCCCCCCCC(=O)OC[C@H]1O[C@@H](n2cc(C)c(=O)[nH]c2=O)C[C@@H]1OC(=O)c1ccc(C(C)(C)C)cc1` the MBC was 16 µg/mL (≈ 27.4 µM) (microbial killing, broth dilution).
